Data: ChEMBL document CHEMBL2029219, “Synthesis, biological evaluation, and molecular modeling of natural and unnatural flavonoidal alkaloids, inhibitors of kinases” (J Med Chem, 2012)

Columns and labels:
[1] = biological target: Cyclin-dependent kinase 5/CDK5 activator 1 (Homo sapiens, UniProt Q00535); test: Inhibition of human recombinant CDK5/p25 using [gamma 33P]ATP after 30 mins by scintillation counting; type: protein-complex assay
Procedure, shortened: (§1)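 Native starfish M-phase oocyte CDK1/cyclin B, or recombinant human CDK5/p25, in buffer A pH 7.5 with heparin and BSA. Stopped on P81 paper, washed in 1% phosphoric acid, counted by scintillation. Blank subtracted; % of maximal activity; DMSO dilution controls.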

[2] = biological target: Glycogen synthase kinase-3 (Sus scrofa, UniProt B2LUN4+I6LNT8); test: Inhibition of porcine brain GSK3alpha/beta using GS1 as substrate
Procedure, shortened: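 Native GSK-3α/β purified from porcine brain, assayed as for CDK1. Buffer A pH 7.5 with heparin and BSA, 30 °C, 15 μM [γ-33P]ATP, phosphorylated GS-1 peptide as substrate. Read by P81 paper capture and scintillation counting. Activity as % of uninhibited control after blank subtraction.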

[3] = biological target: Dual specificity protein kinase CLK1 (Mus musculus, UniProt P22518); test: Inhibition of GST-tagged mouse recombinant CLK1 expressed in Escherichia coli using GRSRSRSRSRSR as substrate
[4] = Inhibition of starfish oocyte CDK1/cyclin B using [gamma 33P]ATP after 30 mins by scintillation counting; set-up: species or system Asteroidea
Procedure, shortened: as §1, with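 “BSA. Substrate histone H1 25 μg with 15 μM [γ-33P]ATP, 30 min at 30 °C.” for “BSA.”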

[5] = biological target: Dual specificity tyrosine-phosphorylation-regulated kinase 1A (Rattus norvegicus, UniProt Q63470); test: Inhibition of GST-tagged rat recombinant DYRK1A expressed in Escherichia coli using KKISGRLSPIMTEQ as substrate

Chain of Cyclin-dependent kinase 5/CDK5 activator 1 (Q00535 whole entry): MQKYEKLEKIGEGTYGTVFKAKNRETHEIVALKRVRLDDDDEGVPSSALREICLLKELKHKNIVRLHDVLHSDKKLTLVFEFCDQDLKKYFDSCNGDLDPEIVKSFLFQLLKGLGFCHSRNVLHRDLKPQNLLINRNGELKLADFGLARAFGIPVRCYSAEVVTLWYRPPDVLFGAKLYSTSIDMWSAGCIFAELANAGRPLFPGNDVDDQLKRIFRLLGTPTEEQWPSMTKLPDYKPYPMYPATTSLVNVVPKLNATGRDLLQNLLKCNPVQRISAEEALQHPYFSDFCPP
Chain of Cyclin-dependent kinase 5/CDK5 activator 1 (Q15078 whole entry, further chain): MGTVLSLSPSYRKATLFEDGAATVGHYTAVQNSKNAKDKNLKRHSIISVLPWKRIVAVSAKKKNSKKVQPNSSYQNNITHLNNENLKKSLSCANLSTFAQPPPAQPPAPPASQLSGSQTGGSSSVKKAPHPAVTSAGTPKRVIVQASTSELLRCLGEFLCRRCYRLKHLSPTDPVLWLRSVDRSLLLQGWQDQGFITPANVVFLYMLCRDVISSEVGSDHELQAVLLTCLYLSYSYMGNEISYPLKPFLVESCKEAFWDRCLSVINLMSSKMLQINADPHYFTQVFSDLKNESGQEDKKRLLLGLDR
Chain of Dual specificity protein kinase CLK1 (P22518 whole entry): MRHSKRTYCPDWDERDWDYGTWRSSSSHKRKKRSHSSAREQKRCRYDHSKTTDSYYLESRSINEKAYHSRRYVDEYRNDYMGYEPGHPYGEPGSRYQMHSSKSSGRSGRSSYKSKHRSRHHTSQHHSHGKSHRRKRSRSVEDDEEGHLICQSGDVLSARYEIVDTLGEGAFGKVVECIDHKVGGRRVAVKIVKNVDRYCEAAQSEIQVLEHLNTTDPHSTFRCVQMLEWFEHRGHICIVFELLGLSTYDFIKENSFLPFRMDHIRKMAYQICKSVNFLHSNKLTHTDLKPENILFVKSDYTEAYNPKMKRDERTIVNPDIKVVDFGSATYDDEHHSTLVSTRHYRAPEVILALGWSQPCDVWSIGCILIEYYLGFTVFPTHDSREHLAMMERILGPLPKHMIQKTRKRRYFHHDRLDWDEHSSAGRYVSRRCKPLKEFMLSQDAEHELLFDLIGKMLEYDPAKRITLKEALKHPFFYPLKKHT

| SMILES | IC50 [1] [nM] | IC50 [2] | IC50 [3] [µM] | IC50 [4] [nM] | IC50 [5] [µM] |
| --- | --- | --- | --- | --- | --- |
| CN1CCCC[C@@H]1c1c(O)cc(O)c2c(=O)cc(-c3ccccc3)oc12 | 950 | >= 10 uM | > 10 | 1100 | > 10 |
| CN1CCCC[C@H]1c1c(O)cc(O)c2c(=O)cc(-c3ccccc3)oc12 | 50 | 1.6 µM | 2.1 | 30 | > 10 |
| COc1cc(O)c(C2CCCCN2)c2oc(-c3ccccc3)cc(=O)c12 (stereo unspecified) | > 10000 | > 10 µM | > 10 | > 10000 | > 10 |
| CN1CCC[C@@H]1c1c(O)cc(O)c2c(=O)cc(-c3ccccc3)oc12 | 570 | 2.6 µM | 7.4 | 390 | > 10 |
| CN1CCC[C@H]1c1c(O)cc(O)c2c(=O)cc(-c3ccccc3)oc12 | 40 | 0.72 µM | 0.67 |  | > 10 |
| CCCCC[C@@H](NC)c1c(O)cc(O)c2c(=O)cc(-c3ccccc3)oc12 | 270 | 4.1 µM | > 10 | 520 | > 10 |
| CCCCC[C@H](NC)c1c(O)cc(O)c2c(=O)cc(-c3ccccc3)oc12 | 2100 | > 10 µM | > 10 | 5400 | > 10 |
| CN1CCCC1c1c(O)cc(O)c2c(=O)cc(-c3ccccc3)oc12 (racemic) | 90 | 1.3 µM | 1.6 | 50 | > 10 |
| O=c1cc(-c2ccccc2)oc2c(C3CCCN3)c(O)cc(O)c12 (racemic) | 1100 | > 10 µM | > 10 | 1600 | > 10 |
| CCCCCC(NC)c1c(O)cc(O)c2c(=O)cc(-c3ccccc3)oc12 (racemic) | 520 | 5.2 µM | > 10 | 1100 | > 10 |
| CN1CCCCC1c1c(O)cc(O)c2c(=O)cc(-c3ccccc3)oc12 (racemic) | 1700 | 5.1 µM | 8.5 | 90 | > 10 |
| O=c1cc(-c2ccccc2)oc2c(C3CCCCN3)c(O)cc(O)c12 (racemic) | 5500 | > 10 µM | > 10 | 5000 | > 10 |
| CN1CC[C@H](c2c(O)cc(O)c3c(=O)cc(-c4ccccc4Cl)oc23)[C@H](O)C1 (single isomer, unassigned) [ALVOCIDIB] |  | 0.36 µM |  | 90 |  |
| COc1cc(O)c(C2CCCCN2C)c2oc(-c3ccccc3)cc(=O)c12 (stereo unspecified) [BUCHENAVIANINE] | > 10000 | > 10 µM | > 10 | > 10000 | > 10 |
